Activity calls are given as the source filed them. No cut-off for these calls is given here.
Tests used:
[1] = Apparent elimination half life in rabbit at 105 mg/kg, ig by HPLC analysis; format: ADME, organism-based, Oryctolagus cuniculus; parameters: dose 105 mg/kg, route intragastric; conditions: in vivo, po, read-out: beta t1/2 (converted)
Outline: (§1)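 Rabbits (n = 4), anesthetised with ether-Fluorothane 10:1, given a single 105 mg/kg dose in water (12 ml) by gastric tube. Ear-vein blood was heparinised at set times up to 24 h, mixed with methanol, centrifuged, dried, redissolved in water and assayed by C18 HPLC. Parameters came from an extravascular noncompartmental model. F = (AUCi.g./dose)/(AUCi.v./dose); CL = dose/AUC; Vss = CL × MRT.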

[2] = Total AUC in rabbit at 105 mg/kg, ig up to 24 hrs by HPLC analysis; format: ADME, organism-based, Oryctolagus cuniculus; parameters: time AUCmax, dose 105 mg/kg, route intragastric; conditions: in vivo, po; outline: as §1
[3] = Mean residence time in rabbit at 105 mg/kg, ig by HPLC analysis; format: ADME, organism-based, Oryctolagus cuniculus; parameters: dose 105 mg/kg, route intragastric; conditions: in vivo, po; outline: as §1
[4] = Tmax in rabbit at 105 mg/kg, ig by HPLC analysis; format: ADME, organism-based, Oryctolagus cuniculus; parameters: dose 105 mg/kg, route intragastric; conditions: in vivo, po; outline: as §1
[5] = Cmax in rabbit at 105 mg/kg, ig up to 24 hrs by HPLC analysis; format: ADME, organism-based, Oryctolagus cuniculus; parameters: dose 105 mg/kg, route intragastric; conditions: in vivo, po; outline: as §1
[6] = Total clearance in rabbit at 105 mg/kg, ig up to 24 hrs by HPLC analysis; format: ADME, organism-based, Oryctolagus cuniculus; parameters: dose 105 mg/kg, route intragastric; conditions: in vivo, po; outline: as §1
Oryctolagus cuniculus [7] = experiment: Volume of distribution at steady state in rabbit at 105 mg/kg, ig up to 24 hrs by HPLC analysis; format: ADME, organism-based; parameters: dose 105 mg/kg, route intragastric; conditions: in vivo, po; outline: as §1
Oryctolagus cuniculus [8] = experiment: Total AUC in rabbit at 4.3 mg/kg, iv up to 24 hrs by HPLC analysis; format: ADME, organism-based; parameters: time AUCmax, dose 4.3 mg/kg, route intravenous; conditions: in vivo
Outline: (§2)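 Rabbits (n = 4) received 4.3 mg/kg in physiological solution into the marginal ear vein over 1 min. Ear-vein blood was heparinised at set times up to 24 h, methanol-extracted and assayed by C18 HPLC with a heptafluorobutyric acid/ethanol gradient. A noncompartmental i.v. infusion model gave AUCtot, T1/2 and MRT; Vss = CL × MRT.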

Oryctolagus cuniculus [9] = experiment: Volume of distribution at steady state in rabbit at 4.3 mg/kg, iv up to 24 hrs by HPLC analysis; format: ADME, organism-based; parameters: dose 4.3 mg/kg, route intravenous; conditions: in vivo; outline: as §2
Influenza B virus [10] = experiment: Antiviral activity against Influenza B virus (B/Lee/1940) infected in […] assessed as survival rate at 50 mg/kg, ig administered 1 and 24 hrs before infection and 24 to 72 hrs post infection; format: functional; conditions: route intragastric
Influenza A virus [11] = experiment: Antiviral activity against Influenza A virus (A/Vietnam/1194/2004 (H5N1)) infected in MDCK cells assessed as log reduction in viral titer at 502 uM after 48 hrs […]; format: functional
Influenza A virus [12] = experiment: Antiviral activity against Influenza A virus (A/duck/Potsdam/1402-6/1986 (H5N2)) infected in MDCK cells assessed as log reduction in viral titer at 502 uM after 48 hrs […]; format: functional
Influenza A virus [13] = experiment: Antiviral activity against Influenza A virus H3N2 (A/Victoria/35/72) infected in MDCK cells assessed as log reduction in viral titer at 502 uM after 48 hrs […]; format: functional
Outline: (§3)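 MDCK monolayers in MEM with 10% FBS at 37°C under 5% CO2 were infected with allantoic-fluid virus diluted 10−1 to 10−7. Aqueous test compound was added after 1 h adsorption. Virus yield was read at 48 h by haemagglutination with 0.5% chicken erythrocytes, and titres also by plaque assay. Each concentration was run in duplicate.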

Influenza A virus [14] = experiment: Antiviral activity against Influenza A virus (A/Hong Kong/1073/99(H9N2)) infected in MDCK cells assessed as log reduction in viral titer at 502 uM after 48 hrs […]; format: functional
H3N2 subtype [15] = experiment: Antiviral activity against Influenza A virus (A/Aichi/2/1968(H3N2)) infected in […] assessed as survival rate at 50 mg/kg, ig administered 1 and 24 hrs before infection and 24 to 72 hrs post infection; format: functional; conditions: route intragastric
H3N2 subtype [16] = experiment: Antiviral activity against Influenza A virus (A/Aichi/2/1968(H3N2)) infected in […] assessed as survival rate at 100 mg/kg, ig administered 1 and 24 hrs before infection and 24 to 72 hrs post infection; format: functional; conditions: route intragastric
Influenza A virus [17] = experiment: Antiviral activity against Influenza A virus/H7N3 (A/Mallard/NT/12/02) infected in MDCK cells assessed as log reduction in viral titer at 502 uM after 48 hrs by MTT assay; format: functional
Influenza B virus [18] = experiment: Antiviral activity against Influenza B virus (B/Lee/1940) infected in […] assessed as survival rate at 100 mg/kg, ig administered 1 and 24 hrs before infection and 24 to 72 hrs post infection; format: functional; conditions: route intragastric
Influenza A virus [19] = experiment: Antiviral activity against Influenza A virus (A/Hong Kong/1073/99(H9N2)) infected in MDCK cells assessed as log reduction in viral titer at 960 uM after 48 hrs […]; format: functional
Influenza A virus [20] = experiment: Antiviral activity against Influenza A virus/H7N3 (A/Mallard/NT/12/02) infected in MDCK cells assessed as log reduction in viral titer at 960 uM after 48 hrs by MTT assay; format: functional
Influenza A virus [21] = experiment: Antiviral activity against Influenza A virus H3N2 (A/Victoria/35/72) infected in MDCK cells assessed as log reduction in viral titer at 385 uM after 48 hrs […]; format: functional; outline: as §3
Influenza A virus [22] = experiment: Antiviral activity against Influenza A virus H3N2 (A/Victoria/35/72) infected in MDCK cells assessed as log reduction in viral titer at 960 uM after 48 hrs […]; format: functional; outline: as §3
[23] = Toxicity against ig dosed rabbit; format: organism-based, Oryctolagus cuniculus; conditions: in vivo, po
Influenza A virus [24] = experiment: Antiviral activity against Influenza A virus H3N2 (A/Victoria/35/72) infected in HEK293T cells assessed as log reduction in viral titer at 1000 ug/ml; format: functional, HEK-293T
Influenza B virus [25] = experiment: Antiviral activity against Influenza B virus (B/Lee/1940) infected in […] at 100 to 150 mg/kg, ig administered after 24 hrs post infection; format: functional, organism-based
Influenza A virus [26] = experiment: Antiviral activity against Influenza A virus (A/Vietnam/1194/2004 (H5N1)) infected in MDCK cells assessed as log reduction in viral titer at 960 uM after 48 hrs […]; format: functional
[27] = Bioavailability in rabbit at 105 mg/kg, ig up to 24 hrs by HPLC analysis; format: ADME, organism-based, Oryctolagus cuniculus; conditions: in vivo, po; outline: as §1
Influenza A virus [28] = experiment: Antiviral activity against Influenza A virus H7N3 (A/Mallard/NT/12/02) infected in MDCK cells assessed as log reduction in viral titer at 385 uM after 48 hrs […]; format: functional
H3N2 subtype [29] = experiment: Antiviral activity against Influenza A virus (A/Aichi/2/1968(H3N2)) infected in […] at 100 to 150 mg/kg, ig administered after 48 hrs post infection; format: functional, organism-based
H3N2 subtype [30] = experiment: Antiviral activity against Influenza A virus (A/Aichi/2/1968(H3N2)) infected in […] at 100 to 150 mg/kg, ig administered 1 hr before infection; format: functional, organism-based
Influenza B virus [31] = experiment: Antiviral activity against Influenza B virus (B/Lee/1940) infected in […] at 100 to 150 mg/kg, ig administered 1 hr before infection; format: functional, organism-based
Influenza A virus [32] = experiment: Antiviral activity against Influenza A virus (A/Hong Kong/1073/99(H9N2)) infected in MDCK cells assessed as log reduction in viral titer at 385 uM after 48 hrs […]; format: functional
H3N2 subtype [33] = experiment: Antiviral activity against Influenza A virus (A/Aichi/2/1968(H3N2)) infected in […] at 100 to 150 mg/kg, ig administered 24 hrs before infection; format: functional, organism-based
Influenza A virus [34] = experiment: Antiviral activity against Influenza A virus (A/duck/Potsdam/1402-6/1986 (H5N2)) infected in MDCK cells assessed as log reduction in viral titer at 385 uM after 48 hrs […]; format: functional
Influenza A virus [35] = experiment: Antiviral activity against Influenza A virus (A/duck/Potsdam/1402-6/1986 (H5N2)) infected in MDCK cells assessed as log reduction in viral titer at 960 uM after 48 hrs by MTT assay; format: functional
[36] = Cytotoxicity against MDCK cells after 48 hrs by MTT assay; format: cell-based, Canis lupus familiaris; conditions: dog
Outline: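 Cytotoxicity was measured on uninfected MDCK monolayers grown in MEM with 10% FBS and penicillin/streptomycin at 37°C under 5% CO2. Viability was read by MTT and expressed as CC50.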

Influenza B virus [37] = experiment: Antiviral activity against Influenza B virus (B/Lee/1940) infected in […] at 100 to 150 mg/kg, ig administered 24 hrs before infection; format: functional, organism-based
[38] = Toxicity against ip dosed rabbit; format: organism-based, Oryctolagus cuniculus; conditions: in vivo
Influenza B virus [39] = experiment: Antiviral activity against Influenza B virus (B/Lee/1940) infected in rabbit at 100 to 150 mg/kg, ig administered after 48 hrs post infection; format: functional, organism-based
Influenza B virus [40] = experiment: Antiviral activity against Influenza B virus (B/Lee/1940) infected in […] assessed as survival rate at 150 mg/kg, ig administered 1 and 24 hrs before infection and 24 to 72 hrs post infection; format: functional; conditions: route intragastric
H3N2 subtype [41] = experiment: Antiviral activity against Influenza A virus (A/Aichi/2/1968(H3N2)) infected in […] at 100 to 150 mg/kg, ig administered after 24 hrs post infection; format: functional, organism-based
Influenza A virus [42] = experiment: Antiviral activity against Influenza A virus (A/Vietnam/1194/2004 (H5N1)) infected in MDCK cells assessed as log reduction in viral titer at 385 uM after 48 hrs […]; format: functional
Influenza A virus [43] = experiment: Antiviral activity against Influenza A virus H3N2 (A/Victoria/35/72) infected in human HuH7 cells assessed as log reduction in viral titer at 1000 ug/ml; format: functional, Huh-7

## CSc1nc2[nH]nc(N)c(=O)n2n1
[1]
  half-life: 0.97 h
[2]
  AUC at 24 h: 0.69 µg·h/mL
[3]
  MRT: 4.14 h
[4]
  Tmax: 3 h
[5]
  Cmax: 0.14 µg/mL
[6]
  CL/F: 44.4 L/h/kg
Oryctolagus cuniculus [7]
  Vdss: 58.5 L/kg

## CC(N)C12CC3CC(CC(C3)C1)C2 (configuration not stated) [RIMANTADINE]
Oryctolagus cuniculus [8]
  AUC: 1.2 µg·h/mL
Oryctolagus cuniculus [9]
  Vdss: 1.2 L/kg
Influenza B virus [10]
  Activity: 15%
Influenza A virus [11]
  FC: 1
Influenza A virus [12]
  FC: 2
Influenza A virus [13]
  FC: 5
Influenza A virus [14]
  FC: 0.75
H3N2 subtype [15]
  Activity: 80%
H3N2 subtype [16]
  Activity: 85%
Influenza A virus [17]
  FC: 3
Influenza B virus [18]
  Activity: 20%

## CSc1nc2[n-]nc([N+](=O)[O-])c(=O)n2n1.O.O.[Na+] [TRIAZAVIRINE]
Influenza A virus [19]
  FC: 0.5
Influenza A virus [20]
  FC: 3.5
Influenza A virus [21]
  FC: 1
Influenza A virus [22]
  FC: 1
[23]
  LD50: 2200 mg/kg
Influenza A virus [24]
  FC: <0.75
Influenza B virus [25]
  Activity: Active
Influenza A virus [26]
  FC: 2.25
[27]
  bioavailability: 12.5%
Influenza A virus [28]
  FC: 0.25
H3N2 subtype [29]
  Activity: Active
H3N2 subtype [30]
  Activity: Active
[1]
  half-life: 1.1 h
[2]
  AUC at 24 h: 3.1 µg·h/mL
[3]
  MRT: 2.3 h
Influenza B virus [31]
  Activity: Active
Influenza A virus [32]
  FC: 0
[4]
  Tmax: 0.4 h
H3N2 subtype [33]
  Activity: Active
Influenza A virus [34]
  FC: 0.5
Influenza A virus [35]
  FC: 1.6
[36]
  CC50 at 48 h: > 8 mM
[5]
  Cmax: 1.1 µg/mL
Influenza B virus [37]
  Activity: Active
[38]
  LD50: 1400 mg/kg
[6]
  CL/F: 37 L/h/kg
Oryctolagus cuniculus [7]
  Vdss: 83.5 L/kg
Influenza B virus [39]
  Activity: Active
H3N2 subtype [16]
  Activity: 70%
Influenza B virus [40]
  Activity: 65%
H3N2 subtype [41]
  Activity: Active
Influenza A virus [42]
  FC: 2
Influenza B virus [18]
  Activity: 65%
Influenza A virus [43]
  FC: <0.75

Source: ChEMBL document CHEMBL1255449, “Antiviral properties, metabolism, and pharmacokinetics of a novel azolo-1,2,4-triazine-derived inhibitor of influenza A and B virus replication” (Antimicrob Agents Chemother, 2010)
